IC50 and ED50 data for two compounds are collected here from ChEMBL document CHEMBL1136626, “Discovery of novel and selective IKK-beta serine-threonine protein kinase inhibitors. Part 1” (Bioorg Med Chem Lett, 2003).

By IC50 is commonly meant the concentration that inhibits the measured activity by half. What is called ED50 is the dose at which the effect has come halfway, by size or by number of responders.

For assay [1], the target named is T1, Dual specificity mitogen-activated protein kinase kinase 4 (Homo sapiens, UniProt P45985).
T1 sequence (P45985 whole entry): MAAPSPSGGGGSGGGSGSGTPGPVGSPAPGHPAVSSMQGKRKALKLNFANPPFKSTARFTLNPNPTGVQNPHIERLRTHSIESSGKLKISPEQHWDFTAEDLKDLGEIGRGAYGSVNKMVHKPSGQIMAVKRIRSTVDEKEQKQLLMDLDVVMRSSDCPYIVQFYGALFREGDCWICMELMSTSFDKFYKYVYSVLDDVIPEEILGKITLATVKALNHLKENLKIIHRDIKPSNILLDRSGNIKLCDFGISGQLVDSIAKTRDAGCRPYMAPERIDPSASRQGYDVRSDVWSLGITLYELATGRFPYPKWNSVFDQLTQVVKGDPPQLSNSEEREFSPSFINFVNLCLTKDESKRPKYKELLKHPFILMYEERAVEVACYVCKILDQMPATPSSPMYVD
The assay is described as follows: Inhibition of human mitogen-activated protein kinase kinase 4 (MKK4).

Assay [2] has as its system Mus musculus. Put plainly: In vivo LPS-induced TNF-alpha production in mice after oral administration (60 min pretreatment). In kind it is functional. The method, boiled down:
(§1)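 Eight-week-old female BALB/c mice given 200 (per mouse) LPS ip in saline. Compound dosed ip 30 min before LPS, or po in 10% cremophor/saline 60 min before. Blood taken under pentobarbital anaesthesia 90 min after LPS. Plasma TNFα measured by ELISA; mean of 5 mice per group used to calculate percent reduction versus LPS controls; ED₅₀ reported.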

For assay [3], the target named is Tyrosine-protein kinase SYK (Homo sapiens, UniProt P43405). The assay is described as follows: Inhibition of human Syk.
A further assay has as its system A549. Put plainly: In vitro concentration required to inhibit the TNF-alpha-induced RANTES production in A549 human lung epithelium cell line. In kind it is functional, cell-based. The method, boiled down:
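A549 human lung epithelial cells grown in D-MEM with 10% FCS, penicillin/streptomycin and 2 mM glutamine. Cells (4×10⁴/well) pretreated 1 h with compound or vehicle (0.1% DMSO), then stimulated with 100 ng/mL TNF-α for 24 h. RANTES in supernatants measured by quantitative sandwich fluorescent immunoassay.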

Assay [4] has as its target T2, Inhibitor of nuclear factor kappa-B kinase subunit beta (Homo sapiens, UniProt O14920).
T2 sequence (O14920 whole entry): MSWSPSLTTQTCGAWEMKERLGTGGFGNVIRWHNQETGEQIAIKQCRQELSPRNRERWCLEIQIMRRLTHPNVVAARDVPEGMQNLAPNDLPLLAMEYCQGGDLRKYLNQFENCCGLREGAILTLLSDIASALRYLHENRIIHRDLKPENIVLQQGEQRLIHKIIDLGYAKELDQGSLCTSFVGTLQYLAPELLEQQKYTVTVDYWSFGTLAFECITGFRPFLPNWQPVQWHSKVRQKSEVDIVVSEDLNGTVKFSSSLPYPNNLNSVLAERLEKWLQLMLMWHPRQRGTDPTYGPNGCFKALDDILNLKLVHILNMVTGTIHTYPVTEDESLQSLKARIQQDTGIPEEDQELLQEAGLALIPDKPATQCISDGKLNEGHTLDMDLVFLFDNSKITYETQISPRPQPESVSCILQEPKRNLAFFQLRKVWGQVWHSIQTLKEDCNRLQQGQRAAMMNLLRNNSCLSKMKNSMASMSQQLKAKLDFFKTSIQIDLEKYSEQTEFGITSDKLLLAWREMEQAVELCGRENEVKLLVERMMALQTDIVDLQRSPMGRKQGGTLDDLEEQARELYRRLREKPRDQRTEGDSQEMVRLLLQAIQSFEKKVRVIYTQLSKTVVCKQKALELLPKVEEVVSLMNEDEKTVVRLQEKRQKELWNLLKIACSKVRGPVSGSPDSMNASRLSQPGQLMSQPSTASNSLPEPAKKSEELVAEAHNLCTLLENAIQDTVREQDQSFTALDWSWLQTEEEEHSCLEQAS
Put plainly: In vitro inhibitory concentration required against recombinant human IkB kinase beta (IKK-beta). In a few lines: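 Recombinant His-tagged human IKK-β from baculovirus-infected insect cells, final […], with biotinylated GST-IκBα(1-54) substrate (final 0.2) in Tris-HCl pH 7.6 buffer with MgCl₂, DTT, Na₃VO₄ and BSA; DMSO final 0.25%. Started with ATP plus [γ-³³P]ATP, 2 h at rt, stopped with EDTA. Substrate captured on streptavidin plates, washed, counted by scintillation.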

Assay [5] addresses T3, Inhibitor of nuclear factor kappa-B kinase subunit alpha (Homo sapiens, UniProt O15111).
T3 sequence (O15111 whole entry): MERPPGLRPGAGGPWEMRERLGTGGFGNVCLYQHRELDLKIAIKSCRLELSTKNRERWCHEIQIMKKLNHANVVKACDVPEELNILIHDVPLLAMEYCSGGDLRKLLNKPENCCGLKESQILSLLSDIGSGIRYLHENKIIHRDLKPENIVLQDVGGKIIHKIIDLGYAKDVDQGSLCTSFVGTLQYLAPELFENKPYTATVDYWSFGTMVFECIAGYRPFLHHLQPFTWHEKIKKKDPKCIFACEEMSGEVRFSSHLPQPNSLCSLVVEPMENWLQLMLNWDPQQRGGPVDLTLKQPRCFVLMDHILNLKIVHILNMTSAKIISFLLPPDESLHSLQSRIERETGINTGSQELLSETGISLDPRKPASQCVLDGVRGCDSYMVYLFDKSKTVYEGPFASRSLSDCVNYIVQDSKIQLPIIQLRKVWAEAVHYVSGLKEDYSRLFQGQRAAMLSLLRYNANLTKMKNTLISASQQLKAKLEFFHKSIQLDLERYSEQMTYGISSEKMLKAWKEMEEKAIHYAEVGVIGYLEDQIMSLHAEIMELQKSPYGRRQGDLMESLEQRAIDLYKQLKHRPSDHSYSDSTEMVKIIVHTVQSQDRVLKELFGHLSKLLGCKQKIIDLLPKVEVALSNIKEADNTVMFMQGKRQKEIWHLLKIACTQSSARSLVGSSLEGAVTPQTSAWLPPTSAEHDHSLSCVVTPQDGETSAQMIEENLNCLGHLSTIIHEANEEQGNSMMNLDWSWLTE
The assay is described as follows: Inhibition of human IKK-alpha kinase.

In assay [6] the test system is Mus musculus. The assay is described as follows: In vivo LPS-induced TNF-alpha production in mice after ip administration (30 min pretreatment). It is filed as functional. In a few lines: as §1
The test system of a further assay is HEK293. The assay is described as follows: In vitro inhibition of NF-kappaB-Luciferase in HEK293 cell line. In kind it is functional, cell-based. The conditions noted are these: Homo sapiens.
For the next assay, the system named is Jurkat. The assay is described as follows: In vitro inhibition of anti-CD3/anti-CD28-I induced IL-2 release in Jurkat T-cells. It is filed as functional, cell-based. The conditions noted are these: Homo sapiens.
The species named for assay [7] is Mus musculus. Put plainly: In vitro inhibition of IgE in mouse B-cells. It is filed as functional, cell-based.
The test system of another assay is PBMC. Put plainly: In vitro inhibition TNF-alpha release in human Peripheral blood mononuclear cells (PBMC). In kind it is functional, cell-based.
Assay [8] deals with T3, Inhibitor of nuclear factor kappa-B kinase subunit alpha. Put plainly: Inhibition of human IKK-alpha.

Turning to `N#Cc1c(-c2cccc(NC(=O)CCN3CCCCC3)c2)cc(-c2ccccc2O)nc1N`, the IC50 in [1] was over 20 µM; in [3], over 20 µM; in the assay with A549, 7 µM; in assay [4], 0.6 µM; in [5], 20 µM. The ED50 was 2 mg/kg with Mus musculus [2] and under 0.03 mg/kg with Mus musculus [6].

Take `N#Cc1c(-c2cccc(NC(=O)C3CCC(=O)O3)c2)cc(-c2ccccc2O)nc1N` (stereo not drawn): the IC50 in [1] was over 20 µM; with HEK293 it was 8 µM; in assay [3], over 20 µM; in the assay with A549, 8 µM; in the assay with Jurkat, 15 µM; in [4] it was 1.5 µM. Further, the values for the IC50 (in the assay filed under Mus musculus [7]; in the assay on PBMC; in assay [8]) were 0.35 µM, 10 µM and over 20 µM, respectively. Moreover, the values for the ED50 in the assay on Mus musculus [2] and in the assay with Mus musculus [6] were over 30 mg/kg and 10 mg/kg, respectively.
